Reference: ChEMBL document CHEMBL1765069, “Decahydroquinoline amides as highly selective CB2 agonists: role of selectivity on in vivo efficacy in a rodent model of analgesia” (Bioorg Med Chem Lett, 2011)
Values joined by “and” are separate entries in the source; they are usually repeats but may differ in a detail not shown here. Equal entries are not always repeated.

Experiments:
Cannabinoid receptor 1 [1] = molecular target: T1, Cannabinoid receptor 1 (Homo sapiens, UniProt P21554); experiment: Agonist activity at human CB1 receptor expressed in CHOK1 cells assessed as inhibition of forskolin-induced cAMP production treated 15 mins before forskolin challenge measured after 1 hr by HTRF assay; assay type: functional, cell-based, CHO-K1
T1 sequence (P21554 whole entry): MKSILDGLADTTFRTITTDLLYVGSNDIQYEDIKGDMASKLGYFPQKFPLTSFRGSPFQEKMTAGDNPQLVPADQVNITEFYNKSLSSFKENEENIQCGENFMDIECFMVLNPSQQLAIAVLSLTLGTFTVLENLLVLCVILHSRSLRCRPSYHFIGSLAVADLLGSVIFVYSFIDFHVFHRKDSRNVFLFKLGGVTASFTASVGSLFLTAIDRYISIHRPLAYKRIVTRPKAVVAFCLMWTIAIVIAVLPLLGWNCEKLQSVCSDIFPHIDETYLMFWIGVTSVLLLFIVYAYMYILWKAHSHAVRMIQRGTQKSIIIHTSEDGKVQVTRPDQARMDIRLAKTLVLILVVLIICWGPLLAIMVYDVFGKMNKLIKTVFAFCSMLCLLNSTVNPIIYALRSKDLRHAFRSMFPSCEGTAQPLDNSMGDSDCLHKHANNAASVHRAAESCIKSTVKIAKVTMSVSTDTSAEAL
How it was run: (§1)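 CHO-K1 cells (1000 per well) expressing human or rat CB1 or CB2 were preincubated with compound for 15 min at room temperature. Forskolin was then added at its EC70 for 30 min at room temperature. cAMP was detected by HTRF (d2-cAMP plus anti-cAMP cryptate) after a final 1 h incubation at room temperature. Values are reported as IC50 with % Emax.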

Cannabinoid receptor 2 [2] = molecular target: T2, Cannabinoid receptor 2 (Homo sapiens, UniProt P34972); experiment: Agonist activity at human CB2 receptor expressed in CHOK1 cells assessed as inhibition of forskolin-induced cAMP production treated 15 mins before forskolin challenge measured after 1 hr by HTRF assay; assay type: functional, cell-based, CHO-K1; how it was run: as §1
T2 sequence (P34972 whole entry): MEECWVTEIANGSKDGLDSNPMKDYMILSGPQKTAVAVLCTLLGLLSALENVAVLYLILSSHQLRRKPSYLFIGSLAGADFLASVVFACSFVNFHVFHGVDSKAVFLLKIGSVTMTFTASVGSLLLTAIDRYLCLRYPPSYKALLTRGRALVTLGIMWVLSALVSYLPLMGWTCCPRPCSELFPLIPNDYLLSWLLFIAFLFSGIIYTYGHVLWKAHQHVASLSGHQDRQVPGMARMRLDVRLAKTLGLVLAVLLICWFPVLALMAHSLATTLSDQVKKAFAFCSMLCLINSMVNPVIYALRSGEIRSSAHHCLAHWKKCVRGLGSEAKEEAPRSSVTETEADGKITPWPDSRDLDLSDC

Cannabinoid receptor 1 [3] = molecular target: T1, Cannabinoid receptor 1; experiment: Agonist activity at human CB1 receptor expressed in CHOK1 cells assessed as inhibition of forskolin-induced cAMP production treated 15 mins before forskolin challenge measured after 1 hr by HTRF assay relative to control; assay type: functional, cell-based; details: CHO-K1
How it was run: (§2)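 CHO-K1 cells (1000 per well) expressing human or rat CB1 or CB2 were preincubated with compound at room temperature for 15 min. Forskolin at EC70 was then added for a further 30 min at room temperature. cAMP was read by HTRF (d2-cAMP plus anti-cAMP-cryptate, final 1 h at room temperature). IC50 and % Emax were reported.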

Cannabinoid receptor 2 [4] = molecular target: T2, Cannabinoid receptor 2; experiment: Agonist activity at human CB2 receptor expressed in CHOK1 cells assessed as inhibition of forskolin-induced cAMP production treated 15 mins before forskolin challenge measured after 1 hr by HTRF assay relative to control; assay type: functional, cell-based; details: CHO-K1; how it was run: as §2

IC50 (Cannabinoid receptor 1 [1]) | IC50 (Cannabinoid receptor 2 [2]) | Emax (Cannabinoid receptor 1 [3]) | Emax (Cannabinoid receptor 2 [4]) | SMILES
> 17000 nM | 5220 nM and 597 nM | – | – | O=C(c1csc(-c2ccncc2)n1)N1CCC(O)(c2ccccc2)[C@@H]2CCCC[C@@H]21 (stereo not given in full) [listing 1 of 2 here]
> 17000 nM | 45 nM | 14% | 99% | O=C(c1ccccc1)N1CC[C@](O)(c2ccccc2)[C@H]2CCCC[C@@H]21
963 nM | 24 nM | 72% | 90% | O=C(c1ccc(Cl)cc1)N1CC[C@](O)(c2ccccc2)[C@H]2CCCC[C@@H]21
2020 nM | 41 nM | 84% | 98% | O=C(c1ccc2ccccc2n1)N1CC[C@](O)(c2ccccc2)[C@H]2CCCC[C@@H]21
> 17000 nM | 1290 nM | – | – | O=C(c1cc(-c2ccccc2F)n[nH]1)N1CC[C@](O)(c2ccccc2)[C@H]2CCCC[C@@H]21
4540 nM | 4.2 nM | 76% | 100% | O=C(c1ccccc1)N1CC[C@](O)(c2ccccc2)[C@H]2CCCC[C@H]21
312 nM | 0.14 nM | 79% | 90% | O=C(c1ccc(Cl)cc1)N1CC[C@](O)(c2ccccc2)[C@H]2CCCC[C@H]21
188 nM | 0.82 nM | 98% | 98% | O=C(c1ccc2ccccc2n1)N1CC[C@](O)(c2ccccc2)[C@H]2CCCC[C@H]21
– | 106 nM | – | 56% | CS(=O)(=O)c1ccc([C@@]2(O)CCN(C(=O)c3ccccc3)[C@H]3CCCC[C@@H]32)cc1
– | 358 nM | – | 66% | COc1ccc([C@@]2(O)CCN(C(=O)c3ccccc3)[C@H]3CCCC[C@@H]32)cc1
– | 938 nM | – | 86% | O=C(c1ccccc1)N1CC[C@](O)(c2cccnc2)[C@H]2CCCC[C@@H]21
– | 155 nM | – | 88% | O=C(c1ccccc1)N1CC[C@](O)(c2ccc(Cl)cc2)[C@H]2CCCC[C@@H]21
– | 493 nM | – | 69% | O=C(c1ccccc1)N1CC[C@](O)(c2cccc(Cl)c2)[C@H]2CCCC[C@@H]21
– | 1050 nM | – | 85% | N#Cc1cccc([C@@]2(O)CCN(C(=O)c3ccccc3)[C@H]3CCCC[C@@H]32)c1
– | 338 nM | – | 52% | CS(=O)(=O)c1cccc([C@@]2(O)CCN(C(=O)c3ccccc3)[C@H]3CCCC[C@@H]32)c1
– | 810 nM | – | -16% | O=C(c1ccccc1)N1CC[C@](O)(c2cccc(C(F)(F)F)c2)[C@H]2CCCC[C@@H]21
– | – | 56% | 81% | O=C(c1cc(-c2ccccc2F)[nH]n1)N1CC[C@](O)(c2ccccc2)[C@H]2CCCC[C@@H]21
– | – | 10% and 3% | 77% and 89% | O=C(c1csc(-c2ccncc2)n1)N1CCC(O)(c2ccccc2)[C@@H]2CCCC[C@@H]21 (stereo not given in full) [listing 2 of 2 here]
> 17000 nM | 56 nM | – | 100% | CN1CCCCC1C(=O)N1CC[C@@](O)(c2ccccc2)[C@@H]2CCCC[C@@H]21 (mixture of isomers)
> 17000 nM | 62 nM | – | 91% | O=C(C1CNCCN1)N1CC[C@@](O)(c2ccccc2)[C@@H]2CCCC[C@@H]21 (mixture of isomers)
> 17000 nM | 135 nM | – | 99% | CN1CC(C(=O)N2CC[C@@](O)(c3ccccc3)[C@@H]3CCCC[C@@H]32)CCC1=O (mixture of isomers)
> 17000 nM | 3470 nM | – | 89% | O=C1CC(C(=O)N2CC[C@@](O)(c3ccccc3)[C@@H]3CCCC[C@@H]32)CN1 (mixture of isomers)
> 17000 nM | 193 nM | – | 102% | O=C1CCC(C(=O)N2CC[C@@](O)(c3ccccc3)[C@@H]3CCCC[C@@H]32)N1 (mixture of isomers)

IC50 (Cannabinoid receptor 1 [1]) | IC50 (Cannabinoid receptor 2 [2]) | Emax (Cannabinoid receptor 1 [3]) | Emax (Cannabinoid receptor 2 [4]) | SMILES
> 17000 nM | 11 nM | – | 102% | O=C(c1ccon1)N1CC[C@@](O)(c2ccccc2)[C@@H]2CCCC[C@@H]21 (racemic)
> 17000 nM | 6.3 nM | – | 99% | O=C(c1ccncc1F)N1CC[C@@](O)(c2ccccc2)[C@@H]2CCCC[C@@H]21 (racemic)
> 17000 nM | 124 nM | – | 100% | Cn1ccnc1C(=O)N1CC[C@@](O)(c2ccccc2)[C@@H]2CCCC[C@@H]21 (racemic)
> 17000 nM | 6.1 nM | – | 99% | Cc1cccc(C(=O)N2CC[C@@](O)(c3ccccc3)[C@@H]3CCCC[C@@H]32)n1 (racemic)
> 17000 nM | 16 nM | – | 100% | O=C(c1ccc(OCC(F)(F)F)nc1)N1CC[C@@](O)(c2ccccc2)[C@@H]2CCCC[C@@H]21 (racemic)
> 17000 nM | 282 nM | – | 101% | O=C(c1nnc[nH]1)N1CC[C@@](O)(c2ccccc2)[C@@H]2CCCC[C@@H]21 (racemic)
> 17000 nM | 12 nM | – | 96% | O=C(c1ccc(C2CC2)nc1)N1CC[C@@](O)(c2ccccc2)[C@@H]2CCCC[C@@H]21 (racemic)
> 17000 nM | 395 nM | – | 98% | CN1CCC(C(=O)N2CC[C@@](O)(c3ccccc3)[C@@H]3CCCC[C@@H]32)CC1 (racemic)
> 17000 nM | 2180 nM | – | 87% | O=C([C@@H]1C[C@@H](O)CCN1)N1CC[C@@](O)(c2ccccc2)[C@@H]2CCCC[C@@H]21 (racemic)
> 17000 nM | 41 nM | – | 101% | O=C(c1cscn1)N1CC[C@@](O)(c2ccccc2)[C@@H]2CCCC[C@@H]21 (racemic)
> 17000 nM | 12 nM | – | 96% | O=C(c1ccc(C(F)(F)F)nc1)N1CC[C@@](O)(c2ccccc2)[C@@H]2CCCC[C@@H]21 (racemic)
> 17000 nM | 140 nM | – | 103% | O=C(c1ccncn1)N1CC[C@@](O)(c2ccccc2)[C@@H]2CCCC[C@@H]21 (racemic)
> 17000 nM | 26 nM | – | 104% | O=C(c1cn(CC(F)(F)F)cn1)N1CC[C@@](O)(c2ccccc2)[C@@H]2CCCC[C@@H]21 (racemic)
– | – | – | 99% | Cc1ccc(C(=O)N2CC[C@@](O)(c3ccccc3)[C@@H]3CCCC[C@@H]32)cn1 (racemic)
> 17000 nM | 0.55 nM | – | – | O=C(c1csc(-c2ccncc2)n1)N1CCC(O)(c2ccccc2)[C@@H]2CCCC[C@@H]21 (single isomer, unassigned; form 1) [listing 1 of 2 here]
– | – | 12% | 100% | O=C(c1csc(-c2ccncc2)n1)N1CCC(O)(c2ccccc2)[C@@H]2CCCC[C@@H]21 (single isomer, unassigned; form 1) [listing 2 of 2 here]
> 17000 nM | 7.9 nM | – | – | O=C(c1csc(-c2ccncc2)n1)N1CCC(O)(c2ccccc2)[C@@H]2CCCC[C@@H]21 (single isomer, unassigned; form 2) [listing 1 of 2 here]
– | – | 18% | 98% | O=C(c1csc(-c2ccncc2)n1)N1CCC(O)(c2ccccc2)[C@@H]2CCCC[C@@H]21 (single isomer, unassigned; form 2) [listing 2 of 2 here]
> 17000 nM | 388 nM | – | – | O=C(c1csc(-c2ccncc2)n1)N1CCC(O)(c2ccccc2)[C@@H]2CCCC[C@@H]21 (single isomer, unassigned; form 3) [listing 1 of 2 here]
– | – | 51% | 97% | O=C(c1csc(-c2ccncc2)n1)N1CCC(O)(c2ccccc2)[C@@H]2CCCC[C@@H]21 (single isomer, unassigned; form 3) [listing 2 of 2 here]
930 nM | > 17000 nM | – | – | O=C(c1csc(-c2ccncc2)n1)N1CCC(O)(c2ccccc2)[C@@H]2CCCC[C@@H]21 (single isomer, unassigned; form 4) [listing 1 of 2 here]
– | – | 46% | 19% | O=C(c1csc(-c2ccncc2)n1)N1CCC(O)(c2ccccc2)[C@@H]2CCCC[C@@H]21 (single isomer, unassigned; form 4) [listing 2 of 2 here]

SMILES | IC50 (Cannabinoid receptor 1 [1]) | IC50 (Cannabinoid receptor 2 [2]) | Emax (Cannabinoid receptor 1 [3]) | Emax (Cannabinoid receptor 2 [4])
O=C(c1cccc2[nH]ccc12)N1CC[C@](O)(c2ccccc2)[C@H]2CCCC[C@@H]21 | > 17000 nM | 22 nM | 31% | 94%
CN1CCC(C(=O)N2CC[C@](O)(c3ccccc3)[C@H]3CCCC[C@@H]32)C1 (stereo not given in full) | > 17000 nM | > 17000 nM | 34% | 34%
O=C(c1ccccc1)N1CC[C@](O)(c2ccccn2)[C@H]2CCCC[C@@H]21 | – | 1360 nM | – | 65%
O=C(c1cccc2[nH]ncc12)N1CCC(O)(c2ccccc2)[C@@H]2CCCC[C@@H]21 (stereo not given in full) [listing 1 of 2 here] | 4250 nM | 4.9 nM | – | –
O=C(c1cccc2[nH]ncc12)N1CCC(O)(c2ccccc2)[C@@H]2CCCC[C@@H]21 (stereo not given in full) [listing 2 of 2 here] | – | – | 95% | 100%
O=C(c1ncccn1)N1CC[C@@](O)(c2ccccc2)[C@@H]2CCCC[C@@H]21 (racemic) | > 17000 nM | 29 nM | – | 101%
O=C(c1cccc2[nH]ncc12)N1CCC(O)(c2ccccc2)[C@@H]2CCCC[C@@H]21 (single isomer, unassigned) [listing 1 of 2 here] | > 17000 nM | 1.6 nM | – | –
O=C(c1cccc2[nH]ncc12)N1CCC(O)(c2ccccc2)[C@@H]2CCCC[C@@H]21 (single isomer, unassigned) [listing 2 of 2 here] | – | – | 28% | 100%
